The record followed here is publication PMC8985159 (RSC Chemical Biology, 2022).

What is called IC50 is the midpoint of a concentration-inhibition curve. For orientation: GI50 means the concentration giving 50% growth inhibition.

Test [1] deals with T1, Sirt2_56-356 (Homo sapiens, UniProt Q8IXJ6).
T1 sequence (Q8IXJ6 56-356): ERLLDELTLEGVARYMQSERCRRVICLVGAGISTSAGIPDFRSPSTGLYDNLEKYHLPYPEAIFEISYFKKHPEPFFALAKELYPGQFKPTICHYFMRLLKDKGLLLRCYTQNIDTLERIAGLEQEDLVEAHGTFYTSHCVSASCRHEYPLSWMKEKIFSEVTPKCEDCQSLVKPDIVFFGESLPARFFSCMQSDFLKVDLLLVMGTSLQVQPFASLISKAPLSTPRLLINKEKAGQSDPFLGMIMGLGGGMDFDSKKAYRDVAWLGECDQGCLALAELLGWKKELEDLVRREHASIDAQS
The test can be described thus: Sirtuin deacetylation activity assay. Format: biochemical. Conditions: In vitro Sirt2 activity assay IC50, Table 2.

In the next test the target is T2, human recombinant HDAC6 (Homo sapiens, UniProt Q9UBN7).
T2 sequence (Q9UBN7 1-1215): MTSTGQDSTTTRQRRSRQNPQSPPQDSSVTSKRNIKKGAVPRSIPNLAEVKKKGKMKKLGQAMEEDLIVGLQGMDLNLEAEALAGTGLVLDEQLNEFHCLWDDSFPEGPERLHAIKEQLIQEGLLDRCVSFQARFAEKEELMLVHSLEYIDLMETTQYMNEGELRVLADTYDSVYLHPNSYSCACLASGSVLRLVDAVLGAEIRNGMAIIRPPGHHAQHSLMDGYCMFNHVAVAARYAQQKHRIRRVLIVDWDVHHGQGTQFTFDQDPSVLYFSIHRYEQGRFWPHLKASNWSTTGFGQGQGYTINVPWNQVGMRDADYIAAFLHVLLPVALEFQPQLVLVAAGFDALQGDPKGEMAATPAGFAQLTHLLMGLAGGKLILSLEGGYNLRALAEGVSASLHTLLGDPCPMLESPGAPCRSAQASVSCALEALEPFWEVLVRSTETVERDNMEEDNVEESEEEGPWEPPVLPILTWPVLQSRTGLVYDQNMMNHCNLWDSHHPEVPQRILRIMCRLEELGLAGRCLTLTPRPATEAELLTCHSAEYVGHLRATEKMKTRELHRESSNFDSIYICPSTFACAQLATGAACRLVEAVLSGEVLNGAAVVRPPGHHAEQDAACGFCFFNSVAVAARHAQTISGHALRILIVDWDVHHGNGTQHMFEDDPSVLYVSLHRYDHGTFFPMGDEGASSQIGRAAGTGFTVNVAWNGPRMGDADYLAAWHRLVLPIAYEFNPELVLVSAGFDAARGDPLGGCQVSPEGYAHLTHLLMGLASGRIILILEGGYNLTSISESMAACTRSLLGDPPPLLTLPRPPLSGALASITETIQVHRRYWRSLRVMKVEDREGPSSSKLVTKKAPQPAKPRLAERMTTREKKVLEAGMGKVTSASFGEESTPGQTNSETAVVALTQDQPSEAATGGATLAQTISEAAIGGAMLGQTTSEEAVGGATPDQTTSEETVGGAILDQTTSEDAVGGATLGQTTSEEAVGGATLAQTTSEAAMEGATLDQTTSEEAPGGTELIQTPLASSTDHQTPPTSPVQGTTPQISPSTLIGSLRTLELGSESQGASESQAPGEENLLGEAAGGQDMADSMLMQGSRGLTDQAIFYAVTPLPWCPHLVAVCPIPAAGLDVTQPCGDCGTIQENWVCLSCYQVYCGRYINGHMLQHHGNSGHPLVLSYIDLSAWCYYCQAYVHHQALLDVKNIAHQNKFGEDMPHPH
The test can be described thus: HDAC6 activity assay. The format is biochemical. The method in brief: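 Enzyme was incubated with serially diluted test compound in DMSO and ZMAL (added from a 126 μM solution) for 90 min at 37 °C. Stop solution (33 μM trichostatin A, 6 mg/mL trypsin) was added, followed by 30 min at 37 °C. Fluorescence read at Ex 390 / Em 460 nm.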

Another test deals with HGC-27 cells. In words: Cell viability assay. Format: cell-based. Conditions: Homo sapiens. Put shortly: (§1)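 MTS/PMS (20:1) viability assay. Cells were seeded at 2000 per well with test compound or vehicle (0.5% DMSO final) and incubated 72 or 120 h at 37 °C, 5% CO2. Absorbance was read 2–4 h after reagent addition. Media: HEK293T in DMEM with 10% FBS, 2 mM glutamine and 1% pen-strep; HGC-27 in DMEM:Ham's 12 (1:1) with 5% FCS.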

Another test deals with PC-3M-luc cells. In words: Cell viability assay. The format is cell-based, human. The settings on record: 3 days vs 5 days.
Another test has as its system HEK293T cells. In words: Cell viability assay. The format is cell-based. Conditions: Homo sapiens, HEK-293T. The method in brief:
as §1

In test [2] the test system is α-tubulin acetylation in PC-3M-luc cells. In words: Acetylation levels of α-tubulin by immunofluorescence. Format: cell-based, human. Conditions: 20 μM, 5 hours. The method in brief:
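PC-3M-luc cells were plated at 20 000 per well, incubated overnight at 37 °C and 5% CO2, then exposed to 20 μM test compound for 5 h. They were fixed in 4% PFA for 8–10 min at RT and extracted with PBS/0.1% Triton X-100. Blocking used PBS/0.1% Triton/5% FCS. […] Read-out was immunofluorescence microscopy.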

Test [3] concerns KRas4a fatty acylation in HEK293T cells. In words: In cell inhibition of SIRT2 defatty-acylation of KRas-4a. Conditions: 25 μM. The format is cell-based, human.
For test [4], the target named is T1, Sirt2_56-356. The test can be described thus: Fluorescence polarization assay. The format is binding.

A value given as a limit tells only on which side of the number the result lay.

Regarding `Cc1cc(C)nc(SCC(=O)Nc2ncc(Cc3cccc(OCc4cn(Cc5ccc(OCCN6CCOCC6)cc5)nn4)c3)s2)n1` [Compound 12], the IC50 against Sirt2_56-356 [1] is 0.12 ± 0.01 µM; on human recombinant HDAC6, more than 100 µM; on Sirt2_56-356 [4] it was 0.07 ± 0.02 µM. Besides, the GI50 in the test on HGC-27 cells came out at 8.21 ± 0.59 µM; with HEK293T cells it was 7.7 ± 0.71 µM. Besides, the “dependence of the effect on cell viability on incubation time” value in the test on PC-3M-luc cells is given as “higher effects on the cell viability of PC-3M-luc cells could be observed after prolonged incubation time”. The “acetylation levels of α-tubulin” value in test [2] is “elevated”. Further, in test [3], the “KRas4a acylation levels (in words)” value is reported as “increased acylation levels of KRas4a compared to DMSO treated cells”.
